Measured values pooled from the literature.
Lines come from different studies, so protocols differ.
Target: Protein-tyrosine kinase 2-beta (PTK2B, Homo sapiens, UniProt Q14289)

For `COc1ncccc1-c1cnn2ccc(N3CCN(C(=O)OC(C)C)CC3)nc12`, the remaining binding was 100% (binding, competition with immobilised ligand; 1 µM).
`Cc1nn(C)cc1-c1nc2c(N3CCN(Cc4ccc(Cl)cc4)CC3)c(Cl)cnc2[nH]1` gave a remaining binding of 100% (binding, competition with immobilised ligand; 1 µM).
The remaining binding of `Nc1ncc(-c2nc(N3CCOCC3)nc(N3CCOCC3)n2)c(C(F)F)n1` is reported as 70% (binding, competition with immobilised ligand; 10 µM).
The remaining activity of `O=c1[nH]c2ccccc2n1C1CCN(Cc2ccc(-c3[nH]c4cc5ncnc5cc4nc3-c3ccccc3)cc2)CC1` is reported as 105% (enzyme activity; 0.5 µM).
The inhibition of `Cn1cc(-c2cc(F)cc(N3CCn4c(cc5c4CCCC5)C3=O)c2CO)cc(Nc2ccc(N3CCN(C4COC4)CC3)cn2)c1=O` is reported as 6% (enzyme activity, inhibitor; 0.1 µM).
For `Cn1cncc1[C@@](O)(COc1ccc(C#N)cc1-c1ccc(OC(F)(F)F)cc1)c1ccc(C#N)cc1`, the remaining binding was 100% (cell-free assay, competition with immobilised ligand; 1 µM).
`Cn1cc(-c2cccc(N3CCc4c(sc5c4CC(C)(C)C5)C3=O)c2CO)cc(Nc2ccncn2)c1=O` has an inhibition of 2% (enzyme activity, inhibitor; 1 µM).
`N#CC1(c2ccccn2)CCN(Cc2cc(C(=O)O)c(=O)n3ccccc23)CC1` gave a remaining binding of 100% (cell-free assay, competition with immobilised ligand; 1 µM).
